For 20 compounds, CC50, IC50 and selectivity ratio results are on record in ChEMBL document CHEMBL4368882, “Synthesis and biological evaluation against Leishmania donovani of novel hybrid molecules containing indazole-based 2-pyrone scaffolds” (Medchemcomm, 2019).

Series [1] can be described thus: Cytotoxicity against mouse RAW264.7 cells after 48 hrs by resazurin dye-based assay. It is filed as cell-based. The method in brief: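 RAW 264.7 cells seeded at 2 × 10⁴ per well in DMEM with 10% HIFBS and penicillin–streptomycin, 24 h preculture. Two-fold serial dilutions for 48 h at 37 °C, 5% CO₂. Resazurin (450 μM, 10 μL) added for 4 h in the dark, OD570/OD600 read. CC50 is the concentration reducing macrophage growth by 50%.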

Series [2] deals with Leishmania donovani. The series can be described thus: Antileishmanial activity against Leishmania donovani MHOM/ET/67/HU3 axenic amastigotes after 72 hrs by resazurin dye-based assay. It is filed as functional, organism-based. As to conditions: MHOM/ET/67/HU3, 72 h.
For series [3], the system named is Leishmania donovani. Put plainly: Antileishmanial activity against Leishmania donovani MHOM/ET/67/HU3 intramacrophage amastigotes infected in mouse RAW264.7 cells after 48 hrs by SYBR green1 dye-based fluorescence assay. Format: functional, organism-based. As to conditions: MHOM/ET/67/HU3, RAW264.7, 48 h. The gist of the method: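 RAW 264.7 macrophages (2 × 10⁴ per well, 24 h preculture) infected with axenic amastigotes at 16:1 parasite:macrophage for 24 h. Extracellular parasites then removed. Two-fold serial dilutions from 100 μM maximum in DMEM complete medium for 48 h. Cells lysed in Direct PCR Lysis Reagent with 3 freeze–thaw cycles and proteinase K 50 μg mL⁻¹ at 55 °C overnight. Extract mixed with SYBR Green I.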

The nature of series [4]: Selectivity index, ratio of CC50 for mouse RAW264.7 cells to IC50 for Leishmania donovani MHOM/ET/67/HU3 intramacrophage amastigotes infected in mouse RAW264.7 cells. As to conditions: read-out: Ratio CC50/IC50. Format: toxicity, cell-based. The method in brief: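 Ratio of the RAW 264.7 CC₅₀ to the intramacrophage amastigote IC₅₀, both measured in this work.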

In turn, `CC1=CC(=O)/C(=C(/C)Nc2ccc3cnn(Cc4ccc(C)cc4)c3c2)C(=O)O1` had a CC50 at 48 h in series [1] above 100 µM. Besides, the IC50 in series [2] and in series [3] was above 100 µM each time.

In series [1], `CC1=CC(=O)/C(=C(/C)Nc2ccc3cn(Cc4ccc(C)cc4)nc3c2)C(=O)O1` came in with a CC50 at 48 h above 100 µM. Also, the IC50 is 49.6 µM in series [2] and 57.4 µM in series [3].

Take `CCn1ncc2cc(N/C(C)=C3\C(=O)C=C(C)OC3=O)ccc21`: the CC50 at 48 h in series [1] is above 100 µM. Besides, the IC50 in series [2] and in series [3] was above 100 µM each time.

Take `CCn1cc2ccc(N/C(C)=C3\C(=O)C=C(C)OC3=O)cc2n1`: the CC50 at 48 h in series [1] is above 100 µM. Also, the IC50 in series [2] and in series [3] was above 100 µM in each case.

In series [1], `CCn1nc(Cl)c2ccc(N/C(C)=C3\C(=O)C=C(C)OC3=O)cc21` had a CC50 at 48 h of 6.23 µM. The IC50 in series [2] came to 11 µM; in series [3] it was 6.5 µM. The selectivity ratio in series [4] is 0.96.

`C=CCn1ncc2ccc(N/C(C)=C3\C(=O)C=C(C)OC3=O)cc21` showed a cytotoxic concentration (CC50) at 48 h in series [1] above 100 µM. For the same compound, the IC50 in series [2] and in series [3] was above 100 µM throughout.

`C=CCn1ncc2cc(N/C(C)=C3\C(=O)C=C(C)OC3=O)ccc21` displayed a CC50 at 48 h in series [1] above 100 µM. Moreover, the IC50 in series [2] and in series [3] was above 100 µM throughout.

Regarding `C=CCn1nc(Cl)c2ccc(N/C(C)=C3\C(=O)C=C(C)OC3=O)cc21`, the CC50 at 48 h in series [1] was above 100 µM. In addition, the IC50 in series [2] and in series [3] was above 100 µM each time.

`CC1=CC(=O)/C(=C(/C)Nc2ccc3c(Cl)n(Cc4ccc(C)cc4)nc3c2)C(=O)O1`: the CC50 at 48 h in series [1] was above 100 µM. In addition, the IC50 in series [2] and in series [3] was above 100 µM each time.

In series [1], `CC1=CC(=O)/C(=C(/C)Nc2ccc3cnn(C)c3c2)C(=O)O1` had a CC50 at 48 h above 100 µM. Further, the IC50 in series [2] and in series [3] was above 100 µM each time.

On to `CCn1cc2cc(N/C(C)=C3\C(=O)C=C(C)OC3=O)ccc2n1`, for which the CC50 at 48 h in series [1] was above 100 µM. For the same compound, the IC50 in series [2] and in series [3] was above 100 µM in each case.

`C=CCn1cc2ccc(N/C(C)=C3\C(=O)C=C(C)OC3=O)cc2n1` had a CC50 at 48 h in series [1] above 100 µM. Also, the IC50 in series [2] and in series [3] was above 100 µM in each case.

Turning to `CCn1nc2cc(N/C(C)=C3\C(=O)C=C(C)OC3=O)ccc2c1Cl`, in series [1], the CC50 at 48 h came out at 6.25 µM. The IC50 in series [2] turned out to be 2.48 µM; in series [3], 2.25 µM. The selectivity ratio in series [4] amounted to 2.77.

On to `CC1=CC(=O)/C(=C(/C)Nc2ccc3c(cnn3C)c2)C(=O)O1`, for which, in series [1], the CC50 at 48 h was above 100 µM. In addition, the IC50 in series [2] and in series [3] was above 100 µM throughout.

Regarding `CC1=CC(=O)/C(=C(/C)Nc2ccc3c(Cl)nn(Cc4ccc(C)cc4)c3c2)C(=O)O1`, the CC50 at 48 h in series [1] is above 100 µM. Also, the figures for the IC50 in series [2] and in series [3] were 62.6 µM and 49.9 µM, respectively.

Regarding `CC1=CC(=O)/C(=C(/C)Nc2ccc3c(Cl)nn(C)c3c2)C(=O)O1`, the CC50 at 48 h in series [1] was above 100 µM. For the same compound, the IC50 in series [2] and in series [3] was above 100 µM each time.

The compound `CC1=CC(=O)/C(=C(/C)Nc2ccc3nn(C)cc3c2)C(=O)O1` showed a CC50 at 48 h in series [1] above 100 µM. Further, the IC50 in series [2] and in series [3] was above 100 µM in each case.

The compound `CC1=CC(=O)/C(=C(/C)Nc2ccc3c(Cl)n(C)nc3c2)C(=O)O1` had a CC50 at 48 h in series [1] of 6.26 µM. Besides, the IC50 in series [2] was 11.9 µM; in series [3], 3.25 µM. Besides, the selectivity ratio in series [4] is 1.92.

In turn, `CCn1ncc2ccc(N/C(C)=C3\C(=O)C=C(C)OC3=O)cc21` yielded a CC50 at 48 h in series [1] above 100 µM. The IC50 in series [2] and in series [3] was above 100 µM in each case.

In turn, `C[C@@H]1[C@H](O)[C@@H](C)/C=C/C=C/C=C/C=C/C=C/C=C/C=C/[C@H](O[C@@H]2O[C@H](C)[C@@H](O)[C@H](N)[C@@H]2O)C[C@@H]2O[C@](O)(C[C@@H](O)C[C@@H](O)[C@H](O)CC[C@@H](O)C[C@@H](O)CC(=O)O[C@H]1C)C[C@H](O)[C@H]2C(=O)O` [AMPHOTERICIN B] returned a CC50 at 48 h in series [1] of 4.23 µM. This compound had an IC50 in series [3] of 0.115 µM.
